Activity calls are given as the source filed them. No cut-off for these calls is given here.
Test system: not listed separately
Assay: Selectivity index, ratio of IC50 for equine serum BuChE to IC50 for electric eel Ache
Details: not given
How it was run: (§1)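 Ellman method. Equine serum BuChE 0.06 U/mL (for ratio lines, electric eel AChE 0.22 U/mL) in 1 M potassium phosphate buffer. Enzyme stood 5 min with compound before 0.01 M DTNB was added, with butyrylthiocholine iodide as substrate (acetylthiocholine for AChE). Compound range 0.01–100 µM final. IC50 as mean ± SD of three independent experiments. SI = IC50 BuChE / IC50 AChE.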

Row | SMILES | Ratio IC50
1 | COc1ccc(OC)c(C2C=C(c3cccc4ccccc34)Nc3nncn32)c1 (stereo not drawn) | > 160
2 | Fc1ccc(C2C=C(c3cccc4ccccc34)Nc3nncn32)cc1 (stereo not drawn) | 19.7
3 | COc1ccc(-c2cc(-c3cccc4ccccc34)nc3nncn23)cc1OC | > 33.4
4 | c1coc(-c2cc(-c3cccc4ccccc34)nc3nncn23)c1 | 37.7
5 | COc1ccc(C2C=C(c3cccc4ccccc34)Nc3nncn32)cc1 (stereo not drawn) | 17.4
6 | CN(C)c1ccc(-c2cc(-c3cccc4ccccc34)nc3nncn23)cc1 | 166
7 | c1ccc(-c2cc(-c3cccc4ccccc34)nc3nncn23)cc1 | > 168
8 | Clc1ccccc1C1C=C(c2cccc3ccccc23)Nc2nncn21 (stereo not drawn) | 1.03
9 | Clc1ccc(C2C=C(c3cccc4ccccc34)Nc3nncn32)cc1 (stereo not drawn) | 2.42

Target: Acetylcholinesterase (Electrophorus electricus, UniProt O42275)
Assay: Inhibition of electric eel Ache using acetylthiocholine iodide as substrate preincubated for 5 mins followed by substrate addition and measured after 5 mins by Ellman method
Details: not given

Sequence of Acetylcholinesterase (O42275 whole entry): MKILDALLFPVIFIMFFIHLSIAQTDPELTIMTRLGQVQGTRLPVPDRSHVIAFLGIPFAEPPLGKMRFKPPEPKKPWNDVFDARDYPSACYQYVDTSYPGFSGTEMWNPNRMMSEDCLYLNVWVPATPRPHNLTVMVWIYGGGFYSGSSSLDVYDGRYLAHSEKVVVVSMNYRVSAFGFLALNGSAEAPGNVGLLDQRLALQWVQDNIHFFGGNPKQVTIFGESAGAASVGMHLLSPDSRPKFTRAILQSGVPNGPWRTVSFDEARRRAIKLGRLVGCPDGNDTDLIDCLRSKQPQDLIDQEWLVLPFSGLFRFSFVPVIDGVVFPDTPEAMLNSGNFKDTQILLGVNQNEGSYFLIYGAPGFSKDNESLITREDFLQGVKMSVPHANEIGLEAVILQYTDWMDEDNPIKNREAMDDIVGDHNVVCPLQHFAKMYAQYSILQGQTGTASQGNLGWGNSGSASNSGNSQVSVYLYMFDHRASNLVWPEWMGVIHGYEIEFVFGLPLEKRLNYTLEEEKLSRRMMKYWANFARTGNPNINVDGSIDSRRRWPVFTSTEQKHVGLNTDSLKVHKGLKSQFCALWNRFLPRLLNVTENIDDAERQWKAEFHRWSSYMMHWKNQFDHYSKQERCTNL

Row | SMILES | IC50 [nM]
10 | COc1ccc(OC)c(C2C=C(c3cccc4ccccc34)Nc3nncn32)c1 (stereo not drawn) | 602
11 | Fc1ccc(C2C=C(c3cccc4ccccc34)Nc3nncn32)cc1 (stereo not drawn) | 1910
12 | COc1ccc(-c2cc(-c3cccc4ccccc34)nc3nncn23)cc1OC | 3000
13 | c1coc(-c2cc(-c3cccc4ccccc34)nc3nncn23)c1 | 14
14 | COc1ccc(C2C=C(c3cccc4ccccc34)Nc3nncn32)cc1 (stereo not drawn) | 8.6
15 | CN(C)c1ccc(-c2cc(-c3cccc4ccccc34)nc3nncn23)cc1 | 126
16 | c1ccc(-c2cc(-c3cccc4ccccc34)nc3nncn23)cc1 | 597
17 | Clc1ccccc1C1C=C(c2cccc3ccccc23)Nc2nncn21 (stereo not drawn) | 74
18 | O=[N+]([O-])c1cccc(C2C=C(c3cccc4ccccc34)Nc3nncn32)c1 (stereo not drawn) | > 100000
19 | Clc1ccc(C2C=C(c3cccc4ccccc34)Nc3nncn32)cc1 (stereo not drawn) | 371

Target: Cholinesterase (Equus caballus, UniProt P81908)
Assay: Inhibition of equine serum BuChE using butyrylthiocholine iodide as substrate preincubated for 5 mins followed by substrate addition and measured after 5 mins by Ellman method
Details: not given
How it was run: as §1

Sequence of Cholinesterase (P81908 whole entry): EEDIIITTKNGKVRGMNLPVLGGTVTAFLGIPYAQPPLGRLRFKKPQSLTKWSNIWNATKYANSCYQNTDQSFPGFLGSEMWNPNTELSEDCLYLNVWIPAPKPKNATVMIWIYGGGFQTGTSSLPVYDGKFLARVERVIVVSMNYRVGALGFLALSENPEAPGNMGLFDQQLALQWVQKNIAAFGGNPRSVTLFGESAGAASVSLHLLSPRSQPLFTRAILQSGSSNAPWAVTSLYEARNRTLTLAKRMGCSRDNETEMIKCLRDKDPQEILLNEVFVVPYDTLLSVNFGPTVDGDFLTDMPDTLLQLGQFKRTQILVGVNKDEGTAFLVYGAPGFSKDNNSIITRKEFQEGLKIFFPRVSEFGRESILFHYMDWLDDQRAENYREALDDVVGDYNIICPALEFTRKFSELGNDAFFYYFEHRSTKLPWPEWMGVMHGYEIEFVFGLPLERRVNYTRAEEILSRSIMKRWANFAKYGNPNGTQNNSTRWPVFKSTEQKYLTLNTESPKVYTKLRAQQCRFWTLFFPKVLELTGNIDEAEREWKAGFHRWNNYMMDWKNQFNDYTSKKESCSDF

Row | SMILES | IC50 [µM]
20 | COc1ccc(OC)c(C2C=C(c3cccc4ccccc34)Nc3nncn32)c1 (stereo not drawn) | > 100
21 | Fc1ccc(C2C=C(c3cccc4ccccc34)Nc3nncn32)cc1 (stereo not drawn) | 39
22 | COc1ccc(-c2cc(-c3cccc4ccccc34)nc3nncn23)cc1OC | > 100
23 | c1coc(-c2cc(-c3cccc4ccccc34)nc3nncn23)c1 | 0.528
24 | COc1ccc(C2C=C(c3cccc4ccccc34)Nc3nncn32)cc1 (stereo not drawn) | 0.15
25 | CN(C)c1ccc(-c2cc(-c3cccc4ccccc34)nc3nncn23)cc1 | 20.9
26 | c1ccc(-c2cc(-c3cccc4ccccc34)nc3nncn23)cc1 | > 100
27 | Clc1ccccc1C1C=C(c2cccc3ccccc23)Nc2nncn21 (stereo not drawn) | 0.076
28 | O=[N+]([O-])c1cccc(C2C=C(c3cccc4ccccc34)Nc3nncn32)c1 (stereo not drawn) | > 100
29 | Clc1ccc(C2C=C(c3cccc4ccccc34)Nc3nncn32)cc1 (stereo not drawn) | 0.9

Target: T1, Amyloid-beta precursor protein (Homo sapiens, UniProt P05067)
Assay: Inhibition of HFIP-pretreated self-induced amyloid beta (1 to 42) (unknown origin) aggregation at 50 uM measured after 48 hrs by ThT fluorescence assay relative to control
Details: not given
How it was run: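 Aβ1-42 pretreated with HFIP (8 mg/ml), dried under nitrogen, 5 mM stock in DMSO. Diluted in 50 mM phosphate buffer pH 7.4 to 100 µM final and incubated with or without 50 µM compound for 48 h at 37 °C. Diluted with glycine-NaOH 50 mM pH 8.0, then ThT fluorescence read. Buffer blanks included. Mean ± SD of three experiments.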

T1 sequence (P05067 whole entry): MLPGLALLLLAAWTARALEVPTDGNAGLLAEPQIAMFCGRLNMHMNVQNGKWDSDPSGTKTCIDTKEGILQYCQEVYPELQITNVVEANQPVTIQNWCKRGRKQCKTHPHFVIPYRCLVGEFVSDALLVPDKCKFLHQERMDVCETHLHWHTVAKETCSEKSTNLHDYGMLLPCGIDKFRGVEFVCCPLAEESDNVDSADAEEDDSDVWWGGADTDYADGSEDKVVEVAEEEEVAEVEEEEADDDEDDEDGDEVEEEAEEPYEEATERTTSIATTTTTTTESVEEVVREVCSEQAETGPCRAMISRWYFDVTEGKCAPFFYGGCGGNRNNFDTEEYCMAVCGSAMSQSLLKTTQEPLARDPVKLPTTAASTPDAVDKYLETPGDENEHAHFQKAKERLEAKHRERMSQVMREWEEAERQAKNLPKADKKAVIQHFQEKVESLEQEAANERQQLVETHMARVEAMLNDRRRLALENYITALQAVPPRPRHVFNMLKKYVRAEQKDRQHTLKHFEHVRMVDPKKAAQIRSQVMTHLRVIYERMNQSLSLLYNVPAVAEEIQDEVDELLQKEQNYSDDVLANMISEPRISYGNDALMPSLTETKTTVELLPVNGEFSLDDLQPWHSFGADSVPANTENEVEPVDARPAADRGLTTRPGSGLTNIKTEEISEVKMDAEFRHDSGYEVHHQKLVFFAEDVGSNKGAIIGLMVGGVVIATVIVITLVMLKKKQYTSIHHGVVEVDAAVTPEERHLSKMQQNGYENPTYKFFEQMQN

Row | SMILES | inhibition
30 | COc1ccc(OC)c(C2C=C(c3cccc4ccccc34)Nc3nncn32)c1 (stereo not drawn) | 42.1%
31 | Fc1ccc(C2C=C(c3cccc4ccccc34)Nc3nncn32)cc1 (stereo not drawn) | 85.5%
32 | COc1ccc(-c2cc(-c3cccc4ccccc34)nc3nncn23)cc1OC | 36.6%
33 | c1coc(-c2cc(-c3cccc4ccccc34)nc3nncn23)c1 | 12.1%
34 | COc1ccc(C2C=C(c3cccc4ccccc34)Nc3nncn32)cc1 (stereo not drawn) | 31.2%
35 | CN(C)c1ccc(-c2cc(-c3cccc4ccccc34)nc3nncn23)cc1 | 43.1%
36 | c1ccc(-c2cc(-c3cccc4ccccc34)nc3nncn23)cc1 | inactive
37 | Clc1ccccc1C1C=C(c2cccc3ccccc23)Nc2nncn21 (stereo not drawn) | 40.4%
38 | O=[N+]([O-])c1cccc(C2C=C(c3cccc4ccccc34)Nc3nncn32)c1 (stereo not drawn) | 72.8%
39 | Clc1ccc(C2C=C(c3cccc4ccccc34)Nc3nncn32)cc1 (stereo not drawn) | inactive

Target: T1, Amyloid-beta precursor protein
Assay: Disaggregation of self-induced amyloid beta (1 to 42) (unknown origin) preformed fibrils measured after 24 hrs by ThT fluorescence assay relative to control
Details: not given
How it was run: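 HFIP-pretreated Aβ1-42, DMSO stock, diluted in 50 mM phosphate buffer pH 7.4 (100 µM final). Incubated 48 h at 37 °C to form fibrils, then compound or buffer added and held 24 h at 37 °C. Diluted to 200 µl with glycine-NaOH 50 mM pH 8.0, then ThT fluorescence read. Peptide-free buffer blanks with and without compound. Triplicates.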

Row | SMILES | Activity [%]
40 | COc1ccc(OC)c(C2C=C(c3cccc4ccccc34)Nc3nncn32)c1 (stereo not drawn) | 47.9
41 | Fc1ccc(C2C=C(c3cccc4ccccc34)Nc3nncn32)cc1 (stereo not drawn) | 62.6
42 | CN(C)c1ccc(-c2cc(-c3cccc4ccccc34)nc3nncn23)cc1 | 54.5
43 | O=[N+]([O-])c1cccc(C2C=C(c3cccc4ccccc34)Nc3nncn32)c1 (stereo not drawn) | 58.8

Target: T1, Amyloid-beta precursor protein
Assay: Inhibition of self-induced amyloid beta (1 to 42) (unknown origin) aggregation at 12.5 uM measured after 48 hrs by ThT fluorescence assay relative to control
Details: not given
How it was run: (§2)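 Aβ1-42 is pretreated with HFIP (8 mg/ml) and dried to a film under nitrogen. The film is dissolved in DMSO to a 5 mM stock. This is diluted in 50 mM phosphate buffer, pH 7.4, to 100 µM final peptide, with or without compound, and incubated at 37 °C for 48 h. Samples are then diluted with 50 mM glycine-NaOH, pH 8.0, and fibrils quantified by ThT fluorescence. Blanks without Aβ are subtracted. Values are means ± SD of three experiments.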

Row | SMILES | inhibition [%]
44 | Fc1ccc(C2C=C(c3cccc4ccccc34)Nc3nncn32)cc1 (stereo not drawn) | 70.4
45 | O=[N+]([O-])c1cccc(C2C=C(c3cccc4ccccc34)Nc3nncn32)c1 (stereo not drawn) | 42

Target: T1, Amyloid-beta precursor protein
Assay: Inhibition of self-induced amyloid beta (1 to 42) (unknown origin) aggregation at 25 uM measured after 48 hrs by ThT fluorescence assay relative to control
Details: not given
How it was run: as §2

Row | SMILES | inhibition [%]
46 | Fc1ccc(C2C=C(c3cccc4ccccc34)Nc3nncn32)cc1 (stereo not drawn) | 82.4
47 | O=[N+]([O-])c1cccc(C2C=C(c3cccc4ccccc34)Nc3nncn32)c1 (stereo not drawn) | 59.3

Target: T1, Amyloid-beta precursor protein
Assay: Inhibition of self-induced amyloid beta (1 to 42) (unknown origin) aggregation at 75 uM measured after 48 hrs by ThT fluorescence assay relative to control
Details: not given
How it was run: as §2

Row | SMILES | inhibition [%]
48 | Fc1ccc(C2C=C(c3cccc4ccccc34)Nc3nncn32)cc1 (stereo not drawn) | 87.5
49 | O=[N+]([O-])c1cccc(C2C=C(c3cccc4ccccc34)Nc3nncn32)c1 (stereo not drawn) | 85.8

Target: T1, Amyloid-beta precursor protein
Assay: Inhibition of self-induced amyloid beta (1 to 42) (unknown origin) aggregation at 100 uM measured after 48 hrs by ThT fluorescence assay relative to control
Details: not given
How it was run: as §2

Row | SMILES | inhibition [%]
50 | Fc1ccc(C2C=C(c3cccc4ccccc34)Nc3nncn32)cc1 (stereo not drawn) | 95.4
51 | O=[N+]([O-])c1cccc(C2C=C(c3cccc4ccccc34)Nc3nncn32)c1 (stereo not drawn) | 91.4

Target: T1, Amyloid-beta precursor protein
Assay: Inhibition of self-induced amyloid beta (1 to 42) (unknown origin) aggregation measured after 48 hrs by ThT fluorescence assay
Details: not given
How it was run: as §2

Row | SMILES | IC50 [µM]
52 | Fc1ccc(C2C=C(c3cccc4ccccc34)Nc3nncn32)cc1 (stereo not drawn) | 3.87
53 | O=[N+]([O-])c1cccc(C2C=C(c3cccc4ccccc34)Nc3nncn32)c1 (stereo not drawn) | 17.4

Target: T1, Amyloid-beta precursor protein
Assay: Inhibition of self-induced amyloid beta (1 to 42) (unknown origin) aggregation at 50 uM for 48 hrs by TEM analysis
Details: not given
How it was run: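 Aβ1-42 in 50 mM phosphate buffer, pH 7.4, is incubated with or without compound at 37 °C for 48 h, with a curcumin co-incubation and a 0 h sample as comparisons. 10 µL aliquots are applied to carbon grids for 1 min at room temperature, washed with water and negatively stained with sodium phosphotungstate for 1 min. Fibrils are then imaged by transmission electron microscopy.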

Row | SMILES | inhibition
54 | Fc1ccc(C2C=C(c3cccc4ccccc34)Nc3nncn32)cc1 (stereo not drawn) | Active
55 | O=[N+]([O-])c1cccc(C2C=C(c3cccc4ccccc34)Nc3nncn32)c1 (stereo not drawn) | Active

Test system: not listed separately
Assay: Antioxidant activity assessed as trolox equivalent of AAPH-induced radical scavenging activity at 100 uM preincubated for 15 mins followed by AAPH addition and measured at 1 minute interval for 80 mins by ORAC-FL assay
Type: functional
Details: not given
How it was run: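 ORAC-FL in 75 mM phosphate buffer, pH 7.4. Fluorescein 70 nM final was preincubated with the antioxidant 15 min at 37 °C, then AAPH 12 mM final was added. Fluorescence read every minute for 80 min (ex 485/em 520 nm). Net AUC = AUC sample minus AUC blank. Trolox calibration 1–8 µM gave Trolox equivalents. At least three independent runs, each in triplicate.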

Row | SMILES | Activity (umolequiv/umol)
56 | COc1ccc(OC)c(C2C=C(c3cccc4ccccc34)Nc3nncn32)c1 (stereo not drawn) | 0.472
57 | Fc1ccc(C2C=C(c3cccc4ccccc34)Nc3nncn32)cc1 (stereo not drawn) | 0.347
58 | COc1ccc(-c2cc(-c3cccc4ccccc34)nc3nncn23)cc1OC | 0.234
59 | c1coc(-c2cc(-c3cccc4ccccc34)nc3nncn23)c1 | 0.101
60 | COc1ccc(C2C=C(c3cccc4ccccc34)Nc3nncn32)cc1 (stereo not drawn) | 0.446
61 | CN(C)c1ccc(-c2cc(-c3cccc4ccccc34)nc3nncn23)cc1 | 0.171
62 | c1ccc(-c2cc(-c3cccc4ccccc34)nc3nncn23)cc1 | 0.301
63 | Clc1ccccc1C1C=C(c2cccc3ccccc23)Nc2nncn21 (stereo not drawn) | 0.39
64 | O=[N+]([O-])c1cccc(C2C=C(c3cccc4ccccc34)Nc3nncn32)c1 (stereo not drawn) | 0.508
65 | Clc1ccc(C2C=C(c3cccc4ccccc34)Nc3nncn32)cc1 (stereo not drawn) | 0.268

Test system: not listed separately
Assay: Antioxidant activity assessed as DPPH radical scavenging activity at 50 uM preincubated for 5 mins followed by DPPH addition and measured after 30 mins by ultraviolet spectrophotometric analysis relative to control
Type: functional
Details: not given
How it was run: (§3)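 DPPH (0.1 mM) in methanol. Test compound was added and held 5 min before DPPH, then 30 min incubation. Absorbance read at 517 nm. Scavenging % = (A1−A2)/A1×100, with A1 the control absorbance and A2 the compound absorbance. Run in triplicate in 96-well plates.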

Row | SMILES | Activity [%]
66 | COc1ccc(OC)c(C2C=C(c3cccc4ccccc34)Nc3nncn32)c1 (stereo not drawn) | 53.8
67 | Fc1ccc(C2C=C(c3cccc4ccccc34)Nc3nncn32)cc1 (stereo not drawn) | 36.2
68 | COc1ccc(-c2cc(-c3cccc4ccccc34)nc3nncn23)cc1OC | 27.9
69 | c1coc(-c2cc(-c3cccc4ccccc34)nc3nncn23)c1 | 20.4
70 | COc1ccc(C2C=C(c3cccc4ccccc34)Nc3nncn32)cc1 (stereo not drawn) | 35
71 | CN(C)c1ccc(-c2cc(-c3cccc4ccccc34)nc3nncn23)cc1 | 21.3
72 | c1ccc(-c2cc(-c3cccc4ccccc34)nc3nncn23)cc1 | 18.8
73 | Clc1ccccc1C1C=C(c2cccc3ccccc23)Nc2nncn21 (stereo not drawn) | 15.5
74 | O=[N+]([O-])c1cccc(C2C=C(c3cccc4ccccc34)Nc3nncn32)c1 (stereo not drawn) | 33
75 | Clc1ccc(C2C=C(c3cccc4ccccc34)Nc3nncn32)cc1 (stereo not drawn) | 19.2

Test system: not listed separately
Assay: Antioxidant activity assessed as DPPH radical scavenging activity at 10 uM preincubated for 5 mins followed by DPPH addition and measured after 30 mins by ultraviolet spectrophotometric analysis relative to control
Type: functional
Details: not given
How it was run: as §3

Row | SMILES | Activity [%]
76 | O=C(O)c1cc(O)c(O)c(O)c1 | 66

Test system: not listed separately
Assay: Antioxidant activity assessed as DPPH radical scavenging activity at 100 uM preincubated for 5 mins followed by DPPH addition and measured after 30 mins by ultraviolet spectrophotometric analysis relative to control
Type: functional
Details: not given
How it was run: as §3

Row | SMILES | Activity [%]
77 | O=C(O)c1cc(O)c(O)c(O)c1 | 95.3

Target: T1, Amyloid-beta precursor protein
Details: 25 uM

Row | SMILES | inhibition
78 | COc1cc(/C=C/C(=O)CC(=O)/C=C/c2ccc(O)c(OC)c2)ccc1O | Active

— ChEMBL document CHEMBL4387749, “Naphthalene-triazolopyrimidine hybrid compounds as potential multifunctional anti-Alzheimer's agents” (Bioorg Med Chem, 2019)
